In ChEMBL document CHEMBL1142156, “Pharmacokinetic interaction between voriconazole and methadone at steady state in patients on methadone therapy” (Antimicrob Agents Chemother, 2007):

Assays:
Type in all cases: ADME, organism-based
[1] = AUC (0-24h) in opiate abstinence syndrome patient at 30 to 100 mg, po QD after 2 days; settings: human, plasma
Outline: (§1)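 Male patients on individualized once-daily methadone (30-100 mg) sampled on day 2, before any coadministration. Plasma taken at 1, 2, 3, 4, 6, 8, 10, 12, 16 and 24 h postdose. (R)- and (S)-methadone quantified by chiral LC-MS/MS (range 5 to 500 ng/ml per enantiomer). Noncompartmental analysis: Cmax/Tmax observed, AUC0-24 by linear/log-trapezoidal method. Normalized lines scaled to a 100-mg dose.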

Homo sapiens [2] = test: Dose normalized AUC (0-24h) in opiate abstinence syndrome patient at 30 to 100 mg, po QD after 2 days; settings: in vivo; outline: as §1
Homo sapiens [3] = test: Dose normalized Cmax in opiate abstinence syndrome patient at 30 to 100 mg, po QD after 2 days; settings: in vivo, 48 h; outline: as §1
[4] = Dose normalized Tmax in opiate abstinence syndrome patient at 30 to 100 mg, po QD after 2 days; settings: human, in vivo; outline: as §1
[5] = Cmax in opiate abstinence syndrome patient at 30 to 100 mg, po QD after 2 days; settings: human, in vivo; outline: as §1

SMILES | AUC [1] [ng·h/mL] | AUC (Homo sapiens [2]) [ng·h/mL] | Cmax (Homo sapiens [3]) [ng/mL] | Tmax [4] [h] | Cmax [5] [ng/mL]
CCC(=O)C(C[C@@H](C)N(C)C)(c1ccccc1)c1ccccc1 [LEVOMETHADONE] | 4300 | 5540 | 322 | 1 | 256
CCC(=O)C(C[C@H](C)N(C)C)(c1ccccc1)c1ccccc1 [ESMETHADONE] | 4030 | 5730 | 366 | 1 | 287
